Assay outcomes from PubChem.
Fibroblast inh: antiproliferative effect on LL 47 fibroblasts – human, LL 47 cells, CellTiter-Glo luminescence, primary screen. AID 719, 2007. LL 47 human lung fibroblast viability, ATP luminescence; stronger effect = lower value. 85,000 tested, 1.1% active. viability, % at 10 µM;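 active means viability at or below 50% in the single dose screen; inactive means viability above 50%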;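 further: compound exposure lasted 72 h before the ATP readout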
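Test system: LL 47 human lung fibroblasts / Quantity: 1,150 cells in each well / Medium: IMEM growth medium with 15% fetal bovine serum / Incubation: 72 h compound exposure at 37 °C after overnight plating / Detection: CellTiter-Glo luminescence measuring cellular ATP / Read-out: % viability versus median cells-only luminescence / Benchmarks: cell-only wells, no compound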
HCT116 bCat-KO: primary screen for growth suppressors in beta-catenin knockout HCT116 cells (colon tumor, human). HCT116 beta-catenin knockout viability, CellTiter-Glo, 60 h; stronger effect = lower value. viability, % at 10 µM. 140,000 tested, 1.5% active;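 active means viability at or under a set limit, the compound median less 4 SD, cut at about 6% in these data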
PTEN del growth: growth suppression of PTEN-null HCT116, primary screen, cell-based, CellTiter-Glo; HCT116 PTEN-null viability, 60 h; stronger effect = lower value; viability, % at 10 µM; 140,000 tested, 1.2% active; AID 827, 2007;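 active means viability at or below a set limit, 4 SD under the median of all tested compounds, cut at about 3.7% in these data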;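 further: PTEN knockout HCT116 line with beta catenin targeted HCT116 as companion control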
HUVEC prolif 384: inhibitors of HUVEC proliferation, primary screen, cell-based, 384-well; viability, % at 10 µM (by protocol); CellTiter-Glo luminescence, 72 h; stronger effect = lower value; 86,000 tested, 1.1% active; AID 648, 2007;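 active means viability at or below 30%; inactive means viability above 30%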
H69AR inhibit: proliferation blockers of H69AR lung cancer cells, primary screen, cell-based, human, 86K library; H69AR lung tumor viability, ATP luminescence, 72 h; stronger effect = lower value; viability, % at 10 µM; 85,000 tested, 6% active;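 active means viability at or below 40%; inactive means viability above 40%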;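 further: multidrug resistant small cell line overexpressing MRP-1 efflux transporter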
Each line names hits and unclear results; the compound was inactive in the other large screens. Only a selection was taken, and hits are over-represented in it overall.

CCOc1ccc(OCc2cccc(C(=O)Nc3ccc(CN4CCCCC4)cc3)c2)cc1	HCT116 bCat-KO 1.5, PTEN del growth 1.9 (no result: Fibroblast inh, HUVEC prolif 384, H69AR inhibit)
O=C(CSc1cn(CCNC(=O)c2cccs2)c2ccccc12)NCc1ccccc1	none
Cc1nc([N+](=O)[O-])c(Br)n1CC(=O)c1ccccc1	H69AR inhibit 35
CCCCC(=O)Nc1ccc(NC(=O)c2ccc([N+](=O)[O-])cc2Cl)cc1OC	none (no result: Fibroblast inh, HUVEC prolif 384, H69AR inhibit)
CC1CCc2nc(NC(=O)Nc3ccc4c(c3)OCO4)sc2C1 (stereo unspecified)	none (no result: Fibroblast inh, HUVEC prolif 384, H69AR inhibit)
COC(=O)c1ccc(NC(=O)c2ccc3c(c2)OCO3)cc1	none
O=C(/C=C/c1c(F)cccc1Cl)c1ccc(F)cc1	HCT116 bCat-KO 4.3, PTEN del growth 2.4 (no result: Fibroblast inh, HUVEC prolif 384, H69AR inhibit)
CC1CCN(c2cc(N)c(Cl)cc2[N+](=O)[O-])CC1	none (no result: Fibroblast inh, HUVEC prolif 384, H69AR inhibit)
CC(C)Cn1c(SCC(=O)N2CCN(S(=O)(=O)c3ccccc3)CC2)nc2ccccc21	H69AR inhibit 31
O=C(Nc1ccc(Cl)cc1)NC1CCCCC1Cc1ccco1 (stereo unspecified)	H69AR inhibit 6.6
S=C(Nc1ccccc1)Nc1nc2ccccc2n1CCOc1ccc(Cl)cc1	HCT116 bCat-KO 1.1, PTEN del growth 0.9 (no result: Fibroblast inh, HUVEC prolif 384, H69AR inhibit)
COC(=O)CSc1nc(-c2cccs2)ccc1C#N	H69AR inhibit 37
CCc1ccc2c(c1)/C(=N/N(C)C(=S)NC)C(=O)N2	none (no result: Fibroblast inh, HUVEC prolif 384, H69AR inhibit)
C#CCOCCOCCOCCNc1nc(N2CCN(C(=O)Cn3cc(CCCN=C(N)N)nn3)CC2)nc(N2CCN(C(=O)[C@H]([C@@H](C)CC)n3cc(CCCN=C(N)N)nn3)CC2)n1	none (no result: Fibroblast inh, HUVEC prolif 384, H69AR inhibit)
O=C1NC(=S)N(C(=O)c2ccc(F)cc2)/C1=C/c1ccccc1	PTEN del growth 1.7 (no result: Fibroblast inh, HUVEC prolif 384, H69AR inhibit)
CCNc1nc(NC(C)C)nc(N(C#N)CCOc2ccccc2)n1	H69AR inhibit 27
COc1ccc(CNC(=O)c2sc3nc4c(c(C(F)(F)F)c3c2N)CCC4)cc1	none (no result: Fibroblast inh, HUVEC prolif 384, H69AR inhibit)
COc1ccccc1C1C=C(c2ccccc2)Nc2nnnn21 (stereo unspecified)	H69AR inhibit 10.6
COc1ccccc1NC(=S)N1CCN(Cc2ccc3c(c2)OCO3)CC1	none (no result: Fibroblast inh, HUVEC prolif 384, H69AR inhibit)
O=C(CSc1nnc(-c2cccs2)n1-c1ccccc1)NCC1CCCO1 (stereo unspecified)	none
O=C1c2ccccc2C(=O)C1c1ccnc2ccccc12	none
COc1ccc(C(=O)c2ccc(N3CCN(C(=O)c4ccc(F)cc4)CC3)c(F)c2)cc1Br	H69AR inhibit 36
Oc1c(C(Nc2nc3ccccc3s2)c2ccco2)ccc2cccnc12 (stereo unspecified)	Fibroblast inh 17, HUVEC prolif 384 4.5
O=C(CSc1nc(-c2ccccc2)c(-c2ccccc2)[nH]1)NCCN1C(=O)CSC1=O	H69AR inhibit 21
COc1ccccc1Nc1nc(N)nc(CN2CCOCC2)n1	none
CC(C)OP(=O)(OC(C)C)C(NC(=O)c1ccc(Br)cc1)c1ccccc1 (stereo unspecified)	H69AR inhibit 28
O=C1C(Cl)=C(N2CCCCC2)C(=O)C(Cl)=C1c1cnc(N2CCCCC2)s1	Fibroblast inh 19, HCT116 bCat-KO 1.1, PTEN del growth 1.5, HUVEC prolif 384 14, H69AR inhibit 1.6
CSCCC(NC(=O)c1cccc([N+](=O)[O-])c1)C(=O)O (stereo unspecified)	none (no result: Fibroblast inh, HUVEC prolif 384, H69AR inhibit)
Cc1ccc(C(=O)/C=C\C(=O)c2ccc(C)cc2)cc1	HCT116 bCat-KO 1.7, PTEN del growth 1.8 (no result: Fibroblast inh, HUVEC prolif 384, H69AR inhibit)
COc1ccc(/C=C2\SC(N3CCc4ccccc4C3)=NC2=O)cc1OC	none (no result: Fibroblast inh, HUVEC prolif 384, H69AR inhibit)
CCOc1ccc(/C=C/[N+](=O)[O-])c2ccccc12	HCT116 bCat-KO 2.0, PTEN del growth 1.8 (no result: Fibroblast inh, HUVEC prolif 384, H69AR inhibit)
O=C(CN(C(=O)CCC(=O)Nc1ccccn1)c1ccc2c(c1)OCCO2)NCCc1ccccc1	H69AR inhibit 7.0
Cc1ccc(NC(=O)C2(NC(=O)c3ccccn3)CCCCC2)cc1Br	none (no result: Fibroblast inh, HUVEC prolif 384, H69AR inhibit)
N#CCSc1nc2ccccc2c2nc3ccccc3n12	HCT116 bCat-KO 5.8 (no result: Fibroblast inh, HUVEC prolif 384, H69AR inhibit)
COc1cc(C(C)=O)ccc1Oc1ncnc2c1cnn2-c1ccc(F)cc1	none (no result: Fibroblast inh, HUVEC prolif 384, H69AR inhibit)
N=c1c(C(=O)NCc2ccco2)cc2c(=O)n3ccccc3nc2n1Cc1ccc(Cl)cc1	H69AR inhibit 26
